Data: ChEMBL document CHEMBL3585296, “Flavonoids from Perovskia atriplicifolia and Their in Vitro Displacement of the Respective Radioligands for Human Opioid and Cannabinoid Receptors” (J Nat Prod, 2015)

Key:
[1] = target: T1, Delta-type opioid receptor (Homo sapiens, UniProt P41143); test: Displacement of [3H]DPDPE from delta opioid receptor (unknown origin) transfected into HEK293 cells by microplate scintillation counting; format: cell-based
[2] = target: T1, Delta-type opioid receptor; test: Agonist activity at human delta opioid receptor transfected into HEK293 cells assessed as effect on [35S]-GTPgammaS binding at 300 uM; format: functional, cell-based
Outline: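 Modified GTPγ[35S] functional assay. Tested at 300 μM. Binding is expressed as percent of the maximal GTPγ[35S] binding given by the full agonist DPDPE.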

[3] = target: T1, Delta-type opioid receptor; test: Displacement of [3H]DPDPE from delta opioid receptor (unknown origin) transfected into HEK293 cells at 10 uM by microplate scintillation counting; format: cell-based
Outline: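 HEK293 cells stably expressing the δ opioid receptor were kept in DMEM with 0.2 mg/mL G418. Compound at 10 μM (triplicate dilutions) was incubated with 0.99 nM [3H]-DPDPE and 20 μg membrane for 60 min in 50 mM Tris-HCl, pH 7.4. Bound label was collected by GF/B filtration. Nonspecific binding was defined with 10 μM DPDPE. Results are given as % displacement.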

[4] = target: Cannabinoid receptor 2 (Homo sapiens) (UniProt P34972); test: Displacement of [3H]-CP55940 from human CB2 receptor transfected into HEK293 cells at 10 uM by microplate scintillation counting; format: cell-based
Chain of Cannabinoid receptor 2 (Homo sapiens) (P34972 whole entry): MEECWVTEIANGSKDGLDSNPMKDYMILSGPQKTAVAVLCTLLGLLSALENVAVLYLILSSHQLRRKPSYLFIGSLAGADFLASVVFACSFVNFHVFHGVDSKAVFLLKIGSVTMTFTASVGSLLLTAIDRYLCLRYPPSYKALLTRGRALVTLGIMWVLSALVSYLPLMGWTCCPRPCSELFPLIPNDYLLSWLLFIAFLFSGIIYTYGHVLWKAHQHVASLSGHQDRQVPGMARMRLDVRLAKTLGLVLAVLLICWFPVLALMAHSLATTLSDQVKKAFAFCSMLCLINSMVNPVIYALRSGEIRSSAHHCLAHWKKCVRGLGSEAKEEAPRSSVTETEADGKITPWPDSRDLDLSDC
Outline: (§1)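 HEK293 cells stably expressing cloned human CB1 or CB2 were grown in DMEM/F-12 with 0.5 mg/mL G418. Membranes were made by sonication and differential centrifugation. Compound at 10 μM (independent triplicate dilutions) was incubated with [3H]-CP 55,940, at 1.6975 nM for CB1 or 1.959 nM for CB2. Membrane was 5 μg for CB1 or 1 μg for CB2. Incubation was 90 min at 37 °C in Tris/EDTA/NaCl/0.2% BSA, pH 7.4. Bound label was collected on GF/C filters. Nonspecific binding was defined with 10 μM CP-55,940. Results are given as % displacement.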

[5] = target: Cannabinoid receptor 1 (Homo sapiens) (UniProt P21554); test: Displacement of [3H]-CP55940 from human CB1 receptor transfected into HEK293 cells at 10 uM by microplate scintillation counting; format: cell-based; outline: as §1
Chain of Cannabinoid receptor 1 (Homo sapiens) (P21554 whole entry): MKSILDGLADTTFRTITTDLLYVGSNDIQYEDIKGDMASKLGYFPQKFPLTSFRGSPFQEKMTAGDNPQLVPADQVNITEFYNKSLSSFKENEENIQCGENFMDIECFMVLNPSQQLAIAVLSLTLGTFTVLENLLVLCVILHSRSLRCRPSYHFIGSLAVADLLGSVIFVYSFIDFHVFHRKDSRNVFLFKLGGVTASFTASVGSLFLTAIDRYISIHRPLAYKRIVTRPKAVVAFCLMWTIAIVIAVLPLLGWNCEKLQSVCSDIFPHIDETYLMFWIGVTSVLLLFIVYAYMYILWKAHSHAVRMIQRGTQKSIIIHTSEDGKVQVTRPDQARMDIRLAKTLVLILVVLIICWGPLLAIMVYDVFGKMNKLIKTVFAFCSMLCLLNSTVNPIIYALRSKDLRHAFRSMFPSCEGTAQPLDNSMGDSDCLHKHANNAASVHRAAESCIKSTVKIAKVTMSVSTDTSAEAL

T1 sequence (P41143 whole entry): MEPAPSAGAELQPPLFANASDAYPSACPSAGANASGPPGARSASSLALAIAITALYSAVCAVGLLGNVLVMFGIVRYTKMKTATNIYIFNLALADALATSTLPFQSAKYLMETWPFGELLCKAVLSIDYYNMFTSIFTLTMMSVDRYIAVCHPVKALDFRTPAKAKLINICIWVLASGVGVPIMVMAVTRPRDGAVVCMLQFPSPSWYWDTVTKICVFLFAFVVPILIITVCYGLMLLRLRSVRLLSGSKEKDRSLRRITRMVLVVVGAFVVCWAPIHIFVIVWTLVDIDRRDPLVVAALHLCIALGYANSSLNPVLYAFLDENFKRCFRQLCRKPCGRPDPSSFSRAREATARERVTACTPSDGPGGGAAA

Row | SMILES | Ki [1] [µM] | Activity [2] [%] | Activity [3] [%] | Activity [4] [%] | Activity [5] [%]
1 | COc1ccc(-c2cc(=O)c3c(O)c(OC)c(OC)cc3o2)cc1OC | 3.1 | 32 | 86 | 4.2 | 3
2 | COc1ccc(-c2cc(=O)c3c(O)c(OC)c(O)cc3o2)cc1OC |  |  | 19.9 | 12.5 | 0.3
3 | COc1ccc(-c2cc(=O)c3c(O)c(OC)c(O)cc3o2)cc1 [PECTOLINARIGENIN] | 8.4 | 48 | 79.9 | 13.5 | 19.3
4 | COc1ccc(-c2cc(=O)c3c(O)c(OC)c(OC)cc3o2)cc1 [SALVIGENIN] | > 26 | 88 | 31.6 | 8.3 | 1.7
